# Measurements of several laboratories.
# Each line is one published result; the experiments were not run side by side.
# Target: Cytochrome P450 2D6 (CYP2D6, Homo sapiens, UniProt P10635)
SMILES,test,system,conditions,endpoint,value
CC(=O)c1cccc(OCc2cc(C(=O)N(C)[C@@H](C)c3ccccn3)no2)c1,"enzyme activity, inhibitor","human, liver microsomes",,IC50,> 30 µM
CN(Cc1cnc2nc(N)nc(N)c2n1)c1ccc(C(=O)N2CCCCC2)cc1,"enzyme activity, inhibitor, luciferase",,10 µM,inhibition,-23.3%
C=C[C@H]1C[N@@]2CC[C@H]1C[C@@H]2[C@@H](O)c1ccnc2ccc(OC)cc12,"enzyme activity, inhibitor","human, liver microsomes",1 µM,inhibition,80.8%
CC1(CO)C(O[C@@H]2O[C@H](C(=O)O)[C@@H](O)[C@H](O)[C@H]2O)CC[C@@]2(C)C1CC[C@]1(C)C2CC=C2[C@H]3CC(C)(C)[C@H](O)[C@@H](O)[C@]3(CO)[C@H](O)C[C@]21C (some centres unmarked),"enzyme activity, inhibitor, mass spectrometry","human, liver microsomes",,IC50,> 90 µg/mL
Cc1cccc(F)c1N1CCC(N2Cc3cn(CC(C)(F)F)nc3N(Cc3ccccc3C(F)(F)F)C2=O)CC1,"enzyme activity, inhibitor","human, liver microsomes",,IC50,> 10 µM
O=C(N[C@H](Cc1c[nH]c2ccccc12)C(=O)Nc1ccncc1)c1ccc(-c2cc(F)ccc2F)cc1F,"enzyme activity, inhibitor","human, liver microsomes",1 µM,inhibition,47%
Cc1ccc(C(=O)N2CCOC[C@H]2Cc2cccc(-n3nccn3)c2)c(-n2nccn2)c1,"enzyme activity, inhibitor","human, liver microsomes",100 µM,inhibition,33%
COCCc1ccc(OCC(O)CNC(C)C)cc1 (centres unmarked),,"human, plasma","oral, 100 mg, single dose, healthy volunteers",AUC(0-inf),770 ng·h/mL
C=CC(=O)Nc1cc(Nc2nccc(Nc3cc(Cl)c(F)cc3C(C)(C)O)n2)c(OC)cc1N1CC[C@@H](N(C)C)C1,"enzyme activity, inhibitor","human, liver microsomes",10 µM,inhibition,< 20%
Nc1nc(N)c2nc(CNc3cccc4ccccc34)cnc2n1,"enzyme activity, inhibitor, luciferase",,10 µM,inhibition,102%
Cc1nc2c([nH]1)c(=O)n(C)c(=O)n2Cc1ccco1,"enzyme activity, inhibitor","human, liver microsomes",40 µM,inhibition,-35%
CCN(Cc1cnc2nc(N)nc(N)c2n1)c1ccc(C(=O)N2CCC(C(=O)OC)CC2)cc1,"enzyme activity, inhibitor, luciferase",,10 µM,inhibition,-20%
Nc1ccc(S(=O)(=O)Nc2ccnn2-c2ccccc2)cc1,"enzyme activity, inhibitor","human, liver microsomes",10 µM,inhibition,-23%
NC(=O)C1CCCN1C(=O)Cc1ccc(N(CCCO)Cc2cnc3nc(N)nc(N)c3n2)cc1 (centres unmarked),"enzyme activity, inhibitor, luciferase",,10 µM,inhibition,-13.9%
CCc1cc(/C(C)=N/OCc2ccc(C3CCCCC3)c(C(F)(F)F)c2)ccc1CN1CC(C(=O)O)C1,"enzyme activity, inhibitor","human, liver microsomes","200 µM, 20 min",inhibition,17.4%
NC(=O)C1CCN(C(=O)Cc2ccc(N(CCCO)Cc3cnc4nc(N)nc(N)c4n3)cc2)CC1,"enzyme activity, inhibitor, luciferase",,10 µM,inhibition,-15.4%
C[C@H]1C[C@@H](N2C(=N)N[C@](C)(c3cccc(NC(=O)c4cccc(C#N)c4)c3Cl)CC2=O)CCO1,"enzyme activity, inhibitor","human, liver microsomes","20 µM, 15 min",inhibition,45%
